Assay results published in ChEMBL document CHEMBL4425108, “A Selective and Slowly Reversible Inhibitor of l-Type Amino Acid Transporter 1 (LAT1) Potentiates Antiproliferative Drug Efficacy in Cancer Cells” (J Med Chem, 2016).
Activity calls are given as the source filed them. The rule behind the calls is not given here.

Assays:
[1] = biological target: T1, Large neutral amino acids transporter small subunit 1 (Homo sapiens, UniProt Q01650); experiment: Competitive inhibition of [14C]-L-leucine uptake at LAT1 in human MCF7 cells preincubated for 5 mins followed by addition of substrate measured during 5 mins by liquid scintillation counting; assay type: cell-based
T1 sequence (Q01650 whole entry): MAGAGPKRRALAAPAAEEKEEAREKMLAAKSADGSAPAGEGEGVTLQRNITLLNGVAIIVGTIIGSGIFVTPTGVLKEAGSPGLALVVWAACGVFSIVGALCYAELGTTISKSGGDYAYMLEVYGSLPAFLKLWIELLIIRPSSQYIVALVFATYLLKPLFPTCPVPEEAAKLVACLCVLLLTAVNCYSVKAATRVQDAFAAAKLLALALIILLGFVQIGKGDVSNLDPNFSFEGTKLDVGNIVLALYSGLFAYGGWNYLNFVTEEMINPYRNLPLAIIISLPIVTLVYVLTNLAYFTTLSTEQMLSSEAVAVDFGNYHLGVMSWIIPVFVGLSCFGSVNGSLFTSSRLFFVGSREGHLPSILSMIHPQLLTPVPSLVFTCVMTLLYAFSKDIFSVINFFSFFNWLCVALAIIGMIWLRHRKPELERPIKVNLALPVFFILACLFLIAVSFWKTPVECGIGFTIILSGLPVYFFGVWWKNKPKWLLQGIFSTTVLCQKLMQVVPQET

[2] = biological target: T1, Large neutral amino acids transporter small subunit 1; experiment: Competitive inhibition of [14C]-L-leucine uptake at LAT1 in human MCF7 cells at 25 uM preincubated for 10 mins followed by addition of substrate measured during 5 mins by liquid scintillation counting; assay type: cell-based
Summary of the method: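 MCF-7 cells seeded 1 × 10^5/well, used one day later. Washed and pre-incubated 10 min at 37 °C in choline-chloride HBSS (Na+-free, 25 mM HEPES, pH 7.4), then 5 min at 37 °C with 0.157 µM [14C]-L-leucine plus 1-1000 µM inhibitor (DMSO blank). Ice-cold washes, NaOH lysis, scintillation counting. IC50 by nonlinear regression over 8 concentrations. Mean ± SD, n=3.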

[3] = biological target: T2, Large neutral amino acids transporter small subunit 2 (Homo sapiens) (UniProt Q9UHI5); experiment: Competitive inhibition of [14C]-L-alanine uptake at LAT2 in human MCF7 cells at 50 to 1000 uM measured during 5 mins by liquid scintillation counting; assay type: cell-based
T2 sequence (whole entry): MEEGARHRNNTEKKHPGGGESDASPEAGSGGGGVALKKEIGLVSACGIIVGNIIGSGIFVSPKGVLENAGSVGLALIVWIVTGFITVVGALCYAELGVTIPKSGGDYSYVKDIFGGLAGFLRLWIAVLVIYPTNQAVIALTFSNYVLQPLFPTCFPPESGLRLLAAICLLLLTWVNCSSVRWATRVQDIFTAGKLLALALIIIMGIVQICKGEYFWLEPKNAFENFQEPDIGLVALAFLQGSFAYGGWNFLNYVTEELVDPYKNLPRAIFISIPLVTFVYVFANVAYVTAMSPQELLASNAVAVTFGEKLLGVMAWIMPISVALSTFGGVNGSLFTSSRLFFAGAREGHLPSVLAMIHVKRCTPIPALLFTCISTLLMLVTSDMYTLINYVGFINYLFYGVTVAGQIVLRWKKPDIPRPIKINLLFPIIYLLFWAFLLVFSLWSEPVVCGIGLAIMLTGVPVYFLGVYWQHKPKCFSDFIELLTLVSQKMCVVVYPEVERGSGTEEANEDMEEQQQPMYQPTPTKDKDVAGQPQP
Summary of the method: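 MCF-7 cells were seeded at 1 × 10^5 cells/well and used one day later. Cells were washed and pre-incubated 10 min at 37 °C in HEPES-buffered HBSS (choline chloride, pH 7.4). Uptake of 10.0 µM [14C]-L-alanine ran 5 min at 37 °C with test agent (1–1000 µM) or DMSO blank. Cells were then given three ice-cold washes, lysed in 0.1 M NaOH and counted by liquid scintillation; n=3.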

[4] = biological target: T1, Large neutral amino acids transporter small subunit 1; experiment: Competitive binding to LAT1 in human MCF7 cells at 100 uM after 30 mins in presence of OATP 1B1/1B3 inhibitor rifampicin by HPLC analysis; assay type: cell-based
Summary of the method: (§1)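 MCF-7 cells incubated 30 min at 37 °C in HBSS (pH 7.4) holding 100 µM test compound plus 500 µM competitor. Cells washed three times with ice-cold HBSS and lysed in 0.1 M NaOH. Cell-associated compound measured by HPLC against a lysate-spiked standard curve and normalised to protein. Mean ± SD, n=3.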

[5] = biological target: T1, Large neutral amino acids transporter small subunit 1; experiment: Competitive binding to LAT1 in human MCF7 cells at 100 uM after 30 mins in presence of unselective OATP substrate L-thyroxine by HPLC analysis; assay type: cell-based; summary of the method: as §1
MCF7 [6] = experiment: Antiproliferative activity against human MCF7 cells assessed as reduction in cell viability at 25 uM measured after 24 hrs by resazurin dye-based fluorimetric analysis; assay type: functional
Summary of the method: (§2)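 MCF-7 cells were seeded at 2 × 10^4 cells/well on collagen-coated plates and treated one day later. Agents were given alone or combined (25 or 100 µM with 100 µM partner drug) in growth medium for 3 days. Viability was read daily by resazurin fluorescence (ex 560/em 590 nm) and expressed relative to untreated controls.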

MCF7 [7] = experiment: Antiproliferative activity against human MCF7 cells assessed as reduction in cell viability at 100 measured after 48 hrs by resazurin dye-based fluorimetric analysis; assay type: functional; summary of the method: as §2
[8] = biological target: T1, Large neutral amino acids transporter small subunit 1; experiment: Inhibition of LAT1 in human MCF7 cells assessed as potentiation of bestatin-induced antiproliferative activity by measuring reduction in cell viability at 25 uM measured after 48 hrs by resazurin dye-based fluorimetric analysis
Summary of the method: (§3)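 MCF-7 cells seeded 2 × 10^4/well on collagen-coated plates, treated one day later in growth medium with inhibitor (25 or 100 µM) plus bestatin or cisplatin (100 µM) for up to 3 days. Viability read daily by resazurin fluorescence (ex 560/em 590 nm). Viability is treated relative to untreated control. Mean ± SD, n=3.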

[9] = biological target: T1, Large neutral amino acids transporter small subunit 1; experiment: Inhibition of LAT1 in human MCF7 cells assessed as potentiation of cisplatin-induced antiproliferative activity by measuring reduction in cell viability at 100 uM measured after 72 hrs by resazurin dye-based fluorimetric analysis; summary of the method: as §3
[10] = AUC (0 to 480 min) in mouse brain at 23 umol/kg, ip administered as bolus by LC-MS analysis; assay type: ADME, organism-based; parameters: time < 8 hr, dose 23 umol/kg, route intraperitoneal; conditions: in vivo, 8 h
Summary of the method: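 Male adult mice (25 ± 5 g) given a single i.p. bolus at 23 µmol/kg. The dosing solution was 1.36 mM in 10% (v/v) DMSO, 20% (w/v) hydroxypropyl-β-cyclodextrin and 0.9% NaCl. Animals were decapitated at seven time points from 10 to 480 min. Plasma and tissues were acetonitrile-precipitated with repaglinide internal standard and analysed by LC-MS. Parameters were derived from concentration–time data, mean ± SEM (n=3).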

[11] = Fraction unbound in mouse prostate at 23 umol/kg, ip administered as bolus by LC-MS analysis; assay type: ADME, organism-based, Prostate gland
Summary of the method: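 Unbound fraction was measured by equilibrium dialysis at 100 µM in mouse plasma and in brain, liver, kidney, heart and prostate homogenates.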

[12] = Unbound AUC (0 to 480 mins) in mouse heart at 23 umol/kg, ip administered as bolus by LC-MS analysis; assay type: ADME, organism-based; conditions: in vivo
Summary of the method: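 Male mice (25 ± 5 g) dosed i.p. as a bolus at 23 µmol/kg in DMSO/hydroxypropyl-β-cyclodextrin/saline vehicle, sampled at time points 10–480 min; plasma and tissue homogenates (1:3 water) analysed by LC-MS. […] Mean ± SEM.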

[13] = Tmax in mouse plasma at 23 umol/kg, ip administered as bolus by LC-MS analysis; assay type: ADME, organism-based
Summary of the method: (§4)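 Adult male mice (25 ± 5 g) given a single i.p. bolus of 23 µmol/kg, dosing solution 1.36 mM in 10% (v/v) DMSO, 20% (w/v) hydroxypropyl-β-cyclodextrin, 0.9% NaCl in water. Decapitation at time points 10–480 min; plasma, brain, liver, prostate, kidney, heart collected. Acetonitrile precipitation with repaglinide internal standard, LC-MS (ESI positive). tmax and t½β taken from concentration-time data; mean ± SEM, n=3.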

[14] = Terminal half life in mouse prostate at 23 umol/kg, ip administered as bolus by LC-MS analysis; assay type: ADME, organism-based, Prostate gland; conditions: read-out: beta t1/2; summary of the method: as §4
[15] = Plasma concentration in mouse at 23 umol/kg, ip measured after 10 mins; assay type: ADME, organism-based

SMILES: CNC(=O)COc1ccc(-c2c(C#N)c(NC(=O)c3cccc(C[C@H](N)C(=O)O)c3)n3c(nc4ccccc43)c2C#N)cc1
- IC50 [1]: 18.2 µM
- inhibition [1]: Dose-dependent effect
- inhibition [2]: 55.1%
- inhibition [3]: inactive
- Activity [4]: Active
- Activity [5]: Active
- Activity (MCF7 [6]): 13.9%
- Activity (MCF7 [7]): 14.8%
- Activity [8]: 40.5%
- Activity [9]: 81.9%
- AUC [10]: 11 nmol/g/min
- fraction unbound [11]: 0.0144
- fAUC [12]: 4 nmol/g/min
- Tmax [13]: 10 min
- half-life [14]: 12 min
- concentration at 10 min [15]: 20 µM
